SMILES strings stand for the structures. Activity calls are given as the source filed them. The rule behind the calls is not given here. Bounds are passed on as bounds.

Assay [1] concerns the target Tyrosine-protein kinase Fyn (Homo sapiens, UniProt P06241, T342G). In words: Inhibition of Fyn T342G mutant expressed in Escherichia coli C43 by radioactive phosphotransfer assay.
A short description of assay [2]: Inhibition of c-src T338G mutant by radioactive phosphotransfer assay. An outline of the steps:
(§1)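 Kinase-domain c-Src variants (T338G, S345C, T338G/S345C) were made by site-directed mutagenesis and expressed in E. coli BL21(DE3) co-transformed with YopH, GroEL and trigger factor. Protein was quantified by A280 and stored at −80 °C. Radioactive phosphotransfer assays were run in triplicate across a range of inhibitor concentrations.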

The target in assay [3] is Tyrosine-protein kinase Fyn (Homo sapiens, UniProt P06241, S349C/T342G). The experiment in a line: Inhibition of Fyn T342G/S349C double mutant expressed in Escherichia coli C43 by radioactive phosphotransfer assay.
Tyrosine-protein kinase Fyn (Homo sapiens, UniProt P06241, S349C/T342G), sequence (P06241 2-537 T342G/S349C limits assumed): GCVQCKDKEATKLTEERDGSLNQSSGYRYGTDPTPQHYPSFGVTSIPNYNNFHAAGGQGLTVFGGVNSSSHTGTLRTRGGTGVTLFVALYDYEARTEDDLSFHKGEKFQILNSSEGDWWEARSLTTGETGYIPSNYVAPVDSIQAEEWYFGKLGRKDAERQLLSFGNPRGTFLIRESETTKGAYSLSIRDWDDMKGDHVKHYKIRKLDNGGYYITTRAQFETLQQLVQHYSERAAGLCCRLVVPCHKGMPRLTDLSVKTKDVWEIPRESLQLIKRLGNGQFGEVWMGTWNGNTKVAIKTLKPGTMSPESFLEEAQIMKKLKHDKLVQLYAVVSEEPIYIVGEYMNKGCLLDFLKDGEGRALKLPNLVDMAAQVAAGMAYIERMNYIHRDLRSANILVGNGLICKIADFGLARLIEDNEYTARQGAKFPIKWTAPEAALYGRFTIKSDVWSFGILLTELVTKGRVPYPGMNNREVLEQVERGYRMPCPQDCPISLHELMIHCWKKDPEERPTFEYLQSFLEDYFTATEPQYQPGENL
The target in assay [4] is Tyrosine-protein kinase Fyn (Homo sapiens, UniProt P06241, S349C). In words: Inhibition of Fyn S349C mutant in expressed in Escherichia coli C43 by radioactive phosphotransfer assay.
Tyrosine-protein kinase Fyn (Homo sapiens, UniProt P06241, S349C), sequence (P06241 2-537 S349C limits assumed): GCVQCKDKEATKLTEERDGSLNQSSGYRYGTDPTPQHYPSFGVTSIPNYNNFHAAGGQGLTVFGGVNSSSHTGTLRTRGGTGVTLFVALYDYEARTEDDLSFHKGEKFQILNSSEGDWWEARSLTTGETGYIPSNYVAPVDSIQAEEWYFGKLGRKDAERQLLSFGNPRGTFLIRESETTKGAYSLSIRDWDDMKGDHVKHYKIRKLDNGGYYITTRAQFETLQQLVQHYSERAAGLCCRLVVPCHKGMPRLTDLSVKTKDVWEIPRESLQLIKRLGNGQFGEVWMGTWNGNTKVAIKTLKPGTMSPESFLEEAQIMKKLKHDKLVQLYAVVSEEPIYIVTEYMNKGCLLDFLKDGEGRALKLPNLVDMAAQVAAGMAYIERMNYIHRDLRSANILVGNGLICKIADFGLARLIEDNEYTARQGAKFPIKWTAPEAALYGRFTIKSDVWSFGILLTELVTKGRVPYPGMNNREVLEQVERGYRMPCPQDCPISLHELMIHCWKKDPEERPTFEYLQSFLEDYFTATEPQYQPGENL
Assay [5] concerns the target T1, Epidermal growth factor receptor (Homo sapiens, UniProt P00533). In words: Inhibition of human recombinant EGFR expressed in baculovirus-infected Sf9 cells by radioactive phosphotransfer assay. Format: cell-based.
Assay [6] in a line: Inhibition of c-src T338G/S345C double mutant by radioactive phosphotransfer assay. An outline of the steps: as §1
Assay [7] concerns the target Proto-oncogene tyrosine-protein kinase Src (Gallus gallus) (UniProt P00523). The experiment in a line: Inhibition of c-src in by radioactive phosphotransfer assay.
Assay [8] deals with Tyrosine-protein kinase Fyn (Homo sapiens, UniProt P06241). The experiment in a line: Inhibition of Fyn expressed in Escherichia coli C43 by radioactive phosphotransfer assay.
Tyrosine-protein kinase Fyn (Homo sapiens, UniProt P06241), sequence (P06241 whole entry): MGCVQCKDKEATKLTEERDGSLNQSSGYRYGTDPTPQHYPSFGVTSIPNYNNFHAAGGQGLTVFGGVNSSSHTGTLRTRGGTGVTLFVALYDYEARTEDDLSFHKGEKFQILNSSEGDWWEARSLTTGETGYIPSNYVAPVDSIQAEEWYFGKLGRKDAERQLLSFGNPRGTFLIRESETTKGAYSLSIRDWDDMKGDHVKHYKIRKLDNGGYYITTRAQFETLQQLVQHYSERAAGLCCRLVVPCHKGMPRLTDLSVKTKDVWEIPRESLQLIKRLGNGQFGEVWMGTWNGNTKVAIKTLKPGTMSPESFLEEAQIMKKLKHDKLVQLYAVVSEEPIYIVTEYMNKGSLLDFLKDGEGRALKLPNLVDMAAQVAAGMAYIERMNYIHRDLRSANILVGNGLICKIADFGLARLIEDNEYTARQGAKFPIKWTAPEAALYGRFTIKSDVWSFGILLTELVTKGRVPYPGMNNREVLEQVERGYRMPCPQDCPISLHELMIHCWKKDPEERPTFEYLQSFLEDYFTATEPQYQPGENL
Assay [9] addresses T1, Epidermal growth factor receptor. The experiment in a line: Inhibition of EGFR3 transfected in EGF-stimulated mouse NIH/3T3 cells assessed as reduction of receptor-mediated Erk1 phosphorylation at 0.037 to 1 uM by radioactive phosphotransfer assay. To be noted: NIH3T3, in the assay text read “immunoblotting” for “radioactive phosphotransfer assay”. Type of assay: cell-based. An outline of the steps:
(§2)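 Transduced 3T3:EGFR-as3 cells were serum-starved overnight in 0.5% FBS, then given three-fold inhibitor dilutions from 1 µM to 37 nM (1% DMSO) for 1.5 h. […] Protein-normalised lysates were separated by SDS-PAGE, fluorescence-scanned, then immunoblotted for downstream phosphorylation. Run in duplicate.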

Assay [10] shares this target. Particulars: NIH3T3; at 0.1 to 2 µM.
Assay [11] shares this target. The experiment in a line: Inhibition of EGFR3 transfected in EGF-stimulated mouse NIH/3T3 cells assessed as reduction of receptor-mediated Akt phosphorylation at 0.037 to 1 uM by radioactive phosphotransfer assay. Type of assay: cell-based. To be noted: NIH3T3, in the assay text read “immunoblotting” for “radioactive phosphotransfer assay”. A digest of the protocol:
as §2

Assay [12] shares this target. The experiment in a line: Inhibition of EGFR3 transfected in EGF-stimulated mouse NIH/3T3 cells assessed as reduction of receptor-mediated Erk2 phosphorylation at 0.037 to 1 uM by radioactive phosphotransfer assay. Format: cell-based. To be noted: NIH3T3, in the assay text read “immunoblotting” for “radioactive phosphotransfer assay”. A digest of the protocol:
as §2

For assay [13] the target is unchanged. In words: Inhibition of […] EGFR3 phosphorylation transfected in mouse NIH/3T3 cells at 0.1 to 2 uM by radioactive phosphotransfer assay. Type of assay: cell-based. To be noted: NIH3T3, in the assay text read “immunoblotting” for “radioactive phosphotransfer assay”. An outline of the steps:
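Mouse NIH-3T3 fibroblasts lacking detectable endogenous EGFR, retrovirally transduced with analog-sensitive EGFR-as3 and hygromycin-selected, then grown in DMEM/10% FBS. Inhibitor at 0.1, 1.0 or 2.0 µM (1.2% DMSO), with or without EGF 100 ng/ml for 30 min before harvest. Equal lysate protein run on SDS-PAGE; anti-phosphotyrosine (4G10) immunoblot detected by ECL, with EGFR blot alongside.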

Tyrosine-protein kinase Fyn (Homo sapiens, UniProt P06241, T342G), sequence (P06241 2-537 T342G limits assumed): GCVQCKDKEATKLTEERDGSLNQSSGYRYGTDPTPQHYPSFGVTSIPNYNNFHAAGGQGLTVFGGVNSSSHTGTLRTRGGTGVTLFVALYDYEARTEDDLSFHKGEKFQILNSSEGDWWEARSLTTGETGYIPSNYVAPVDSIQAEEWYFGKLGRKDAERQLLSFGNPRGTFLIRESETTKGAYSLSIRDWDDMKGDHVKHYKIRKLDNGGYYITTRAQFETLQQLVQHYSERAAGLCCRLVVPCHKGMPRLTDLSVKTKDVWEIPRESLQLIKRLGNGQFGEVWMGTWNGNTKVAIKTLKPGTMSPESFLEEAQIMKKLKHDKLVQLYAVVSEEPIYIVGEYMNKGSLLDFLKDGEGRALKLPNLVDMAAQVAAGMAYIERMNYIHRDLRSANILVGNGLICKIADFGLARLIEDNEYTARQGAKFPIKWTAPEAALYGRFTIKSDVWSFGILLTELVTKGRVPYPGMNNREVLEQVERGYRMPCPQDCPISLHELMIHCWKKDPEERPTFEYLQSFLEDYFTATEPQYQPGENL
T1 sequence (P00533 whole entry): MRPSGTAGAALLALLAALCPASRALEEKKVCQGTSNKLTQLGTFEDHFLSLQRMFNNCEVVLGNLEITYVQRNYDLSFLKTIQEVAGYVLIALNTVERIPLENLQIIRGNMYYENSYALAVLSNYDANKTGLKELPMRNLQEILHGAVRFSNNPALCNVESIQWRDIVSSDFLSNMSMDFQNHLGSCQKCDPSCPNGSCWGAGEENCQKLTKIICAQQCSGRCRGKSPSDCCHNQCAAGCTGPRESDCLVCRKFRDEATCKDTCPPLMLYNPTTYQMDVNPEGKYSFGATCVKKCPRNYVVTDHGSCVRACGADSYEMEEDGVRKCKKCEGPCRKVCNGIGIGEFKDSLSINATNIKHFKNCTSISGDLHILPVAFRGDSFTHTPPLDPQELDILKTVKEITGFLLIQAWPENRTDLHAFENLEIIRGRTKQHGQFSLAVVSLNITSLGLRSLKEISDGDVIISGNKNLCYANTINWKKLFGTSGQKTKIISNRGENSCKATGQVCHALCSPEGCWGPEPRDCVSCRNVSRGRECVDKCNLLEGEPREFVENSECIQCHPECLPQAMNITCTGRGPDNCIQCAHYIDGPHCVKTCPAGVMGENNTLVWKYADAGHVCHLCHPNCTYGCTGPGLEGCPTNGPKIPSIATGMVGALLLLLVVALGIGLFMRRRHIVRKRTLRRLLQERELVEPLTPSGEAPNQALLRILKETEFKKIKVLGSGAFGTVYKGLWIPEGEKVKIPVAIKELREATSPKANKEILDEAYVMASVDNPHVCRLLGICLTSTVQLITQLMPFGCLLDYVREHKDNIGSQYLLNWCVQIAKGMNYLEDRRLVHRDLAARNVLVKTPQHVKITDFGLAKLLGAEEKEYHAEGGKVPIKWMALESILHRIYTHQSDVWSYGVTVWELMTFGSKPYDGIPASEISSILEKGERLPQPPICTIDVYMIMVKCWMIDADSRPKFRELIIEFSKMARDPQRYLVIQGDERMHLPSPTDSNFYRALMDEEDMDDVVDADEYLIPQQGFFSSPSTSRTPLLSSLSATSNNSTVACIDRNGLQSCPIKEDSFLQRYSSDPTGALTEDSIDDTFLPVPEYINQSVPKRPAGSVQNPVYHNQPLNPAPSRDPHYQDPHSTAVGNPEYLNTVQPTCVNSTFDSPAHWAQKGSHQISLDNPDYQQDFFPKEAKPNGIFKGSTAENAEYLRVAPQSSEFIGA

For `C=CC(=O)Nc1ccc2ncnc(Nc3ccccc3)c2c1`, the IC50 in [1] was 1100 nM; in [2], 1570 nM; in assay [3], 6 nM; in assay [4], 5 nM; in [5], under 1 nM; in assay [6], 20 nM. Moreover, the IC50 in assay [7] was over 27000 nM; in assay [8], 3700 nM.
For the compound `C=CC(=O)Nc1ccc2ncnc(Nc3ccc(C(C)(C)C)cc3)c2c1`, the inhibition entry in [9], in [11], in [12] and in [13] was “Active” in each case. Moreover, the IC50 in assay [1] came to 900 nM; in assay [2], 187 nM; in assay [3] it was 24 nM; in assay [4], 8400 nM; in assay [5], 689 nM; in assay [6] it was 5 nM. Besides, the IC50 in assay [7] is over 27000 nM; in assay [8], over 300000 nM. For the same compound, in [10], the inhibition result was “inactive”.
Take `C=CC(=O)Nc1ccc2ncnc(Nc3ccc(Br)cc3)c2c1`: the IC50 in assay [1] was 4650 nM; in assay [2] it was 1740 nM; in assay [3] it was 19 nM; in assay [4], 34 nM; in assay [6], 37 nM; in assay [7], over 27000 nM. In addition, the IC50 in assay [8] was over 300000 nM.
`C=CC(=O)Nc1ccc2ncnc(Nc3cccc(Br)c3)c2c1`: the IC50 in [1] was 420 nM; in [2] it was 173 nM; in assay [3], 1 nM; in [4], 42 nM; in assay [6], 1 nM; in [8], over 300000 nM.
Turning to `CCC(=O)Nc1ccc2ncnc(Nc3ccc(C(C)(C)C)cc3)c2c1`, the concentration for half-maximal inhibition (IC50) was 1500 nM in assay [1]; 218 nM in [2]; 540 nM in assay [3]; over 300000 nM in assay [4]; 254 nM in assay [6]; over 27000 nM in assay [7]. Also, in [8], the IC50 was over 300000 nM.
For `C=CC(=O)Nc1ccc2ncnc(NCc3cccc4ccccc34)c2c1`, the IC50 in assay [1] is 1500 nM; in assay [2] it was 123 nM; in assay [3], 150 nM; in assay [4], 1700 nM; in assay [6], 24 nM; in assay [7] it was over 27000 nM. Further, the IC50 in assay [8] was 32000 nM.
In the case of `C=CC(=O)Nc1ccc2ncnc(Nc3cccc4ccccc34)c2c1`, the IC50 in assay [1] worked out at 2100 nM; in assay [2] it was 1270 nM; in assay [3] it was 30 nM; in [4], 670 nM; in assay [6], 27 nM; in assay [7], 16300 nM. Further, the IC50 in [8] is 16300 nM.
For the compound `C=CC(=O)Nc1ccc2ncnc(Nc3ccc4ccccc4c3)c2c1`, the IC50 in assay [1] was 1800 nM; in [2] it was 1360 nM; in assay [3] it was 3 nM; in [4] it was 32 nM; in assay [6] it was 13 nM; in assay [7] it was over 27000 nM. The IC50 in [8] came to 18100 nM.
Regarding `C=CC(=O)Nc1ccc2ncnc(Nc3ccc(C(C)C)cc3)c2c1`, the IC50 in assay [1] was 2200 nM; in assay [2], 357 nM; in assay [3] it was 32 nM; in assay [4], 340 nM; in assay [6] it was 16 nM; in assay [7], over 27000 nM. Besides, the IC50 in assay [8] is over 300000 nM.
As for `C=CC(=O)Nc1ccc2ncnc(Nc3ccc(-c4ccccc4)cc3)c2c1`, the IC50 in assay [1] is 9700 nM; in assay [2], 374 nM; in assay [3], 107 nM; in assay [4] it was 760 nM; in assay [6], 13 nM; in assay [7], over 27000 nM. Moreover, the 50% inhibitory concentration (IC50) in assay [8] was over 300000 nM.
As for `C=CC(=O)Nc1ccc2ncnc(NCCc3ccccc3)c2c1`, the IC50 in assay [1] was 3800 nM; in [2] it was 551 nM; in assay [3], 88 nM; in [4] it was 1400 nM; in assay [6] it was 109 nM; in [7], over 27000 nM. The IC50 in [8] was found to be 40000 nM.
